# Rev-erbA mod – Rev-erb alpha (human) modulation; P20393; Rev-erbα–FITC-DNA binding, fluorescence polarization, 90 min; activity, % at 10 µM; 370,000 compounds, 0.79% hits;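 active = activity above about 14%, limit read from the data; passing the limit was not always enough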
# NR2E3 ag-1 – activates human NR2E3 receptor | Q9Y5X4 | CHO-S Gal4-NCOR/VP16-NR2E3 two-hybrid, luciferase | inhibition of corepressor binding, % at 3.98 µM | 360,000 compounds, 0.35% hits | AID 602229;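 active = inhibition above the mean of all tested compounds plus 3 SD, cut at about 70% in these data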;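 note: higher means lower luciferase signal from less NR2E3 corepressor binding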
# Target sequence (Q9Y5X4 whole entry, looked up, the tested form may be a part): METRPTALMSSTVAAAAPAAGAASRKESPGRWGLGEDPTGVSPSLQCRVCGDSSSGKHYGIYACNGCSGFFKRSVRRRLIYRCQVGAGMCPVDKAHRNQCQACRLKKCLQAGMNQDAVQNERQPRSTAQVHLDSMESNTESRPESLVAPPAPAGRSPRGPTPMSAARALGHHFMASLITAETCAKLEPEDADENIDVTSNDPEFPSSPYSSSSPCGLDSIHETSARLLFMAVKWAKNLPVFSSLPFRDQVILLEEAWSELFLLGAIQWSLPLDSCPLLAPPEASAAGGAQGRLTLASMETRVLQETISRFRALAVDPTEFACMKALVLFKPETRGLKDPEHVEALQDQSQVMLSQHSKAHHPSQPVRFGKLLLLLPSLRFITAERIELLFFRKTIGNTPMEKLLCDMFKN
# SKN-1 block – inhibitors of C. elegans SKN-1 | C. elegans VP596 Pgst-4::GFP/RFP ratio, acrylamide-induced, 24 h | inhibition, % at 21.8 µM | 360,000 compounds, 0.49% hits;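 active = interference check ratio from 0.5 to 1.5 plus GFP to RFP signal ratio inhibition reaching or exceeding a fixed threshold, cut at about 30% in these data, passing the limit was not always enough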
# PG9 Ab binder – PG9 antibody binding by small molecule | inhibition, % at 6.7 µM | TR-FRET gp120-PG9 antibody binding | 360,000 compounds, 0.43% hits; in the data active = inhibition above about 8.5%
# MT1-MMP act inh – inhibitors of human MT1-MMP activation; P50281; HT1080 RFP-PRO-GFP cells, GFP/RFP ratio fluorescence, overnight; percent of plate control window, DMSO zero; GFP/RFP ratio change, % at 20 µM; 360,000 compounds, 0.061% hits; AID 651647;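 active = GFP/RFP ratio change of at least 30% with cell ATP level not reduced by more than half and red fluorescence within 50% of control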
#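 Read-out: GFP/RFP fluorescence ratio; Test system: RFP-PRO-GFP reporter HT1080 cells; Compound dosing: single-point 20 µM compound, 1% DMSO; Times: overnight compound exposure at 37 °C.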
# NR2E3 ag-2 – agonists of human nuclear receptor NR2E3; Q9Y5X4; GST-NR2E3/biotin-RetCOR TR-FRET, 1536-well; inhibition of corepressor binding, % at 4.78 µM; 320,000 compounds, 0.12% hits; AID 2300;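 active = percent inhibition above the cutoff of mean plus 3 SD of all tested compounds, set per screening campaign, cut at about 20% in these data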
#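 System: GST-tagged NR2E3 plus biotinylated RetCOR corepressor; Amount: 1.35 nM GST-tagged NR2E3 final; Dosing: single nominal compound dose of 4.8 µM; Schedule: 5 h incubation at 4 °C; Technique: TR-FRET with europium anti-GST and streptavidin-D2, 340 nm excitation; Controls: biotin wells as high control, 0.6% DMSO wells as low control.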
# NR2E3 ag confirm-1 – confirmation of human NR2E3 nuclear receptor agonists | shares compounds with NR2E3 ag-2 | cell-free NR2E3 corepressor release, TR-FRET, 5 h | activation (reported as inhibition), % at 3.98 µM | 360 compounds, 39% hits | AID 2379; in the data active = activation above about 20%
# PPARg-NCOR2 ctr – counter-screen for NR2E3 agonists: human PPARgamma-NCOR2 interaction agonists. AID 504787. inhibition, % at 3.98 µM. 360 compounds, 45% hits. shares compounds with NR2E3 ag-2. TR-FRET PPARg-NCOR2 coregulator interaction, biochemical; in the data active = inhibition above about 20%
# NR2E3 ag confirm-2 – NR2E3 agonism confirmed in two-hybrid assay; 2,300 compounds, 51% hits; CHO-S mammalian two-hybrid NR2E3-NCOR, luciferase luminescence; shares compounds with NR2E3 ag-1; inhibition, % at 3.98 µM;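 active = average inhibition above a cutoff equal to the mean inhibition of all tested compounds plus one SD, cut at about 70% in these data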
# VP16 counter – counter-screen for NR2E3 agonists: GAL4-VP16 reporter inhibitors; shares compounds with NR2E3 ag-1; CHO-S GAL4-VP16 luciferase reporter, luminescence; inhibition, % at 3.98 µM; 2,300 compounds, 29% hits; AID 624379;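 active = mean inhibition above a cutoff equal to the average over all tested compounds plus one standard deviation, cut at about 70% in these data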;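 note: luciferase from a UAS reporter driven by GAL4-VP16 transactivation; higher means less reporter light so more repression of VP16 activity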
# PG9 bind confirm – confirmation of small molecules binding HIV-1 gp120 antibody PG9 | shares compounds with PG9 Ab binder | TR-FRET PG9 antibody binding, biochemical | inhibition, % at 6.7 µM | 1,500 compounds, 90% hits; in the data active = inhibition above about 9%
# PGV04 counter – binds control antibody PGV04 in PG9 binder counter-screen. shares compounds with PG9 Ab binder. inhibition, % at 6.7 µM. TR-FRET PGV04 antibody-gp120 binding, biochemical. 1,500 compounds, 95% hits. AID 651604; in the data active = inhibition above about 9.5%
# PG9 binder DR – small molecules binding HIV-1 gp120 antibody PG9; 95 tested, under 10 active; AID 651848; shares compounds with PG9 Ab binder; IC50, µM; TR-FRET PG9 antibody-gp120 binding inhibition; in the data active = IC50 below about 10 µM
# PGV04 binding DR – counter-screen for PG9 binders: binding to control antibody PGV04; IC50, µM; shares compounds with PG9 Ab binder; 95 compounds, 20% hits; TR-FRET binding to control antibody PGV04
# PG126 binding DR – PG126 binding, dose response counter-screen; shares compounds with PG9 Ab binder; TR-FRET binding to antibody PG126, counterscreen; IC50, µM; 95 compounds, 20% hits; AID 651939
# Rev-erbA confirm – Rev-erb alpha (human) modulation, hit confirmation; shares compounds with Rev-erbA mod; Rev-erb alpha FITC-DNA binding, fluorescence polarization, 90 min; activation, % at 25 µM; 3,000 compounds, 61% hits; AID 1259319;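 active = activation at or above a set limit, or at least 3 SD above the negative control mean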
# RORg counter – RORgamma DNA-binding activity, dose-response counter-screen. shares compounds with Rev-erbA mod. purified RORgamma protein-FITC-DNA binding, fluorescence polarization. IC50, µM. 910 compounds, 8% hits. AID 1259320;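 active = Compounds whose fitted half-maximal concentration for disrupting protein-DNA binding is below 10 micromolar; the record names Rev-erb in its text, so the target is in doubt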
# A number is an active result; - = inactive; . = no result shown. Only some compounds are listed: those with a hit (about 1.9% of all), similar ones and a draw of the others. Cut-off read from the data, not from the text of the source, unless noted: active = IC50 below about 9 µM; inactive = the rest.
SMILES,Rev-erbA mod,NR2E3 ag-1,SKN-1 block,PG9 Ab binder,MT1-MMP act inh,NR2E3 ag-2,NR2E3 ag confirm-1,PPARg-NCOR2 ctr,Rev-erbA confirm,others
COC(=O)CNC(=O)CNC(=O)c1nn(-c2ccc(OC)c(OC)c2)c(=O)c2ccccc12,-,-,-,-,-,-,.,.,.,
Cc1ccc(C(=O)NN2C(=O)/C(=C/c3cn(C)c4ccccc34)SC2=S)cc1,-,-,-,-,-,-,.,.,.,
CCOC(=O)[C@]12CCCC=C1N(CCCOC)C(=O)[C@@H]2CC(=O)NCC12CC3CC(CC(C3)C1)C2,-,.,.,.,.,.,.,.,.,
CN(c1ccc(Cl)cc1)c1cc(=O)n(C)c2ccccc12,22,-,-,-,-,21,-,-,18,
COc1cccc(NC(=S)Nc2cc(C)cc(C)n2)c1,31,-,-,-,-,31,30,39,-,
COc1ccc(CC(=O)Nc2sc3c(c2C(N)=O)CCCC3)cc1,-,-,-,-,-,-,.,.,.,
Cc1ccc(NC(=S)Nc2nc(CC(=O)Nc3ccccc3)cs2)cc1,101,-,-,16,-,20,-,-,91,PG9 bind confirm=11;PGV04 counter=9.7;PG9 binder DR=-;PGV04 binding DR=-;PG126 binding DR=-;RORg counter=-
Cc1ccccc1CNc1ncnc2cc(Cl)ccc12,239,-,-,90,-,79,82,82,189,PG9 bind confirm=90;PGV04 counter=96;RORg counter=2.1
CNc1nc2c(c(=O)n(C)c(=O)n2C)n1Cc1ccccc1,-,-,-,-,-,-,.,.,.,NR2E3 ag confirm-2=-;VP16 counter=-
COc1ccc(-c2csc3nc(C(C)(C)C)oc(=O)c23)cc1OC,-,-,-,-,-,-,.,.,.,
Cc1ccc(NC(=O)c2cc(C)n(-c3ccccc3)c2C)cc1,-,-,-,-,-,-,.,.,.,NR2E3 ag confirm-2=-;VP16 counter=-
CCOC(=O)c1cc2c(nc1NC(=S)Nc1ccccc1)CC(C)(C)OC2,-,-,-,-,-,-,.,.,.,
CCOC(=O)c1sc(NC(=O)c2ccco2)nc1-c1ccccc1,46,-,-,10,-,20,-,25,25,PG9 bind confirm=30;PGV04 counter=57
COc1ccc2cc(C(C)C(=O)Nc3cccc(S(=O)(=O)N(C)C)c3)ccc2c1 (stereo not given),-,-,-,-,-,-,.,.,.,NR2E3 ag confirm-2=-;VP16 counter=-
O=C(CSc1nc2ccccc2c(=O)[nH]1)Nc1ccc(N2CCOCC2)c(Cl)c1,-,-,-,-,-,-,.,.,.,NR2E3 ag confirm-2=-;VP16 counter=-

# Compound activity from PubChem.
